Data as given in ChEMBL document CHEMBL4229396, “Synthesis, structure and bioactivity of primary sulfamate-containing natural products” (Bioorg Med Chem Lett, 2018).
Converted amounts (≈) assume the structure as drawn.

Experiments:
Cryptococcus neoformans = experiment: Antifungal activity against Cryptococcus neoformans var. grubii H99 ATCC 208821 at 20 uM by resazurin dye based assay relative to control; type: functional
How it was run: (§1)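 Screened by CO-ADD at a single concentration of 20 µM; growth inhibition above 50% at this concentration was classed as a hit. Strains and sources are given in Supplementary Information.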

[1] = Cytotoxicity against HEK293 cells; type: cell-based; conditions: human
Acinetobacter baumannii = experiment: Antibacterial activity against Acinetobacter baumannii ATCC 19606 at 20 uM relative to control; type: functional, ATCC 19606 = CIP 70.34 = JCM 6841; how it was run: as §1
Staphylococcus aureus [2] = experiment: Antibacterial activity against Staphylococcus aureus ATCC 43300; type: functional
Candida albicans = experiment: Antifungal activity against Candida albicans ATCC 90028 at 20 uM by resazurin dye based assay relative to control; type: functional; how it was run: as §1
Carbonic anhydrase 1 = Carbonic anhydrase 1 (Homo sapiens, UniProt P00915); experiment: Inhibition of recombinant human CA1 expressed in Escherichia coli assessed as reduction in CO2 hydration by stopped flow assay
Sequence of Carbonic anhydrase 1 (P00915 whole entry): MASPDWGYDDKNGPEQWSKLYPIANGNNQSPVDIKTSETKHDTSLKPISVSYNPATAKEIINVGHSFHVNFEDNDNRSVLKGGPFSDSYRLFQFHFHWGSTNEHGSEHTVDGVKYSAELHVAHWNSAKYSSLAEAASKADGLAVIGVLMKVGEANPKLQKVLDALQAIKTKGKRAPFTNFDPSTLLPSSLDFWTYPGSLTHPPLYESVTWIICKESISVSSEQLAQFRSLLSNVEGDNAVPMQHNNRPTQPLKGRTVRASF
How it was run: (§2)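 Stopped-flow assay following the CA-catalysed hydration of CO2 (the physiological reaction); Ki values from three determinations, errors within ±5% of the reported value.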

Carbonic anhydrase 2 = Carbonic anhydrase 2 (Homo sapiens, UniProt P00918); experiment: Inhibition of recombinant human CA2 expressed in Escherichia coli assessed as reduction in CO2 hydration by stopped flow assay; how it was run: as §2
Carbonic anhydrase 4 = Carbonic anhydrase 4 (Homo sapiens, UniProt P22748); experiment: Inhibition of recombinant human CA4 expressed in Escherichia coli assessed as reduction in CO2 hydration by stopped flow assay; how it was run: as §2
Sequence of Carbonic anhydrase 4 (P22748 whole entry): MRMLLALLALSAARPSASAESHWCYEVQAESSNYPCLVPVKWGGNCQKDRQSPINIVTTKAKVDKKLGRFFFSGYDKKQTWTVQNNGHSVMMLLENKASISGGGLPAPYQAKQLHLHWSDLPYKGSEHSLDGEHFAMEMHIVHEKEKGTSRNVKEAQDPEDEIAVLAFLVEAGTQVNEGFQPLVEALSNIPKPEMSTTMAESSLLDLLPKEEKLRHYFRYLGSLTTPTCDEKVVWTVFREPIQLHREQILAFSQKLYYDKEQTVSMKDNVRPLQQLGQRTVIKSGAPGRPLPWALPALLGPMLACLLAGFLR

Escherichia coli [3] = experiment: Antibacterial activity against Escherichia coli ATCC 25922 at 20 uM relative to control; type: functional; how it was run: as §1
Escherichia coli [4] = experiment: Antibacterial activity against Escherichia coli ATCC 25922; type: functional
Klebsiella pneumoniae = experiment: Antibacterial activity against Klebsiella pneumoniae ATCC 700603 at 20 uM relative to control; type: functional; how it was run: as §1
Carbonic anhydrase 9 = Carbonic anhydrase 9 (Homo sapiens, UniProt Q16790); experiment: Inhibition of recombinant human CA9 expressed in Escherichia coli assessed as reduction in CO2 hydration by stopped flow assay; how it was run: as §2
Pseudomonas aeruginosa = experiment: Antibacterial activity against Pseudomonas aeruginosa ATCC 27853 at 20 uM relative to control; type: functional; how it was run: as §1
Staphylococcus aureus [5] = experiment: Antibacterial activity against Staphylococcus aureus ATCC 43300 at 20 uM relative to control; type: functional; how it was run: as §1

MIC (Staphylococcus aureus [2]) | Ki (Carbonic anhydrase 1) | Ki (Carbonic anhydrase 2) | Ki (Carbonic anhydrase 4) | MIC (Escherichia coli [4]) | Ki (Carbonic anhydrase 9) | Compound | Activity (Cryptococcus neoformans) | CC50 [1] | Activity (Acinetobacter baumannii) | Activity (Candida albicans) | Activity (Escherichia coli [3]) | Activity (Klebsiella pneumoniae) | Activity (Pseudomonas aeruginosa) | Activity (Staphylococcus aureus [5])
10 µM (≈ 3.46 µg/mL) | 6350 nM | 3410 nM | 4450 nM | > 20 µM | 3100 nM | Nc1ncnc2c1ncn2[C@@H]1O[C@H](COS(N)(=O)=O)[C@@H](O)[C@H]1O | <=50% | 800 nM | <=50% | <=50% | <=50% | <=50% | <=50% | >50%
> 20 µM | 167 nM | 65.2 nM | 234 nM | 5 µM (≈ 1.9 µg/mL) | 143 nM | Nc1nc(Cl)nc2c1ncn2[C@@H]1O[C@H](COS(N)(=O)=O)[C@@H](O)[C@H]1O | <=50% | < 150 nM | <=50% | <=50% | >50% | <=50% | <=50% | <=50%
